Assay results published in publication PMC9835613 (Chemosphere, 2022).
“And” between values parts separate entries of the source, which are not always exact repeats. Equal entries are not always repeated. Marks after values point to notes of the source that are not given here.

Assays:
[1] = ref Burkhard and Kuehl, 1986; cited from earlier work
zebrafish = assay: Survival of embryos after TCDD exposure; assay type: in vivo, zebrafish (Danio rerio); conditions: TCDD-exposed groups at 72 hpf; control (DMSO) 96.4%, p = 0.49
zebrafish metabolome = assay: Non-targeted LC-HRMS metabolomics of TCDD-exposed embryos; assay type: in vivo, zebrafish (Danio rerio); conditions: TCDD exposed vs DMSO
Summary of the method: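 Embryos given a 1-h exposure at 4 hpf to 50 ppt or 10 ppb test compound, or matched DMSO, pooled (40 and 7 embryos respectively) at 24, 48 and 72 hpf. LC-HRMS used HILIC (25 °C) and C18 (60 °C) columns with 2 mM ammonium acetate/acetonitrile gradients, in negative and positive ion modes.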

[2] = TCDD body burden and elimination in embryos, GC-HRMS; assay type: in vivo, zebrafish (Danio rerio); conditions: for body burden relative to the 50 ppt dose: 24 hpf; for Concentration of TCDD detected per embryo (body burden): 1 h at 4 hpf, mean; for half-life: zebrafish, whole embryo (pooled embryos), other: waterborne exposure
Summary of the method: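 AB zebrafish embryos, screened at 3 hpf, exposed at 4 hpf (20 per 2 mL egg water) for 1 h to 50 ppt, 1 ppb or 10 ppb test compound (DMSO stock diluted 1:1000) or paired DMSO, then raised in fresh egg water at 28.5 °C. Dechorionated at 24 hpf. Pooled embryos (7 at 1 and 10 ppb) snap-frozen at 24, 48 and 72 hpf.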

## Clc1cc2c(cc1Cl)Oc1cc(Cl)c(Cl)cc1O2 [TCDD, 2,3,7,8-tetrachlorodibenzo-p-dioxin]
[1]
  Kow: 7.02
zebrafish
  average survival rate: 96.3%
Zebrafish metabolome; bile acid biosynthesis pathway
  upregulation of 3a, 7a-Dihydroxy-5b-cholestane: 1.01 fold
Zebrafish metabolome; every 24 h
  decrease of the dihydrotestosterone peak: 6.02 fold
  downregulation of androsterone: 0.363 fold
  upregulation of pregnenolone: 0.529 fold
Zebrafish metabolome; over time
  downregulation of L-Glutamic acid (glutamate): 0.30 fold
  downregulation of dopamine: 0.66 fold
  downregulation of gamma-aminobutyric acid (GABA): 0.32 fold
[2]; 1 ppb exposure vs 50 ppt exposure
  body burden relative to the 50 ppt dose: approximately 3 times
[2]; 1 ppb waterborne exposure, 48 HPF
  Concentration of TCDD detected per embryo (body burden): 12.7 pg/embryo
[2]; 1 ppb waterborne exposure, 72 HPF
  Concentration of TCDD detected per embryo (body burden): 4.30* pg/embryo
[2]; 10 ppb exposure vs 50 ppt exposure
  body burden relative to the 50 ppt dose: approximately 4.45 times
[2]; 10 ppb waterborne exposure, 24 HPF
  Concentration of TCDD detected per embryo (body burden): 26.6 ± 1.2 pg/embryo and 38.0 ± 4.34 pg/embryo and 38.0* pg/embryo
[2]; 10 ppb waterborne exposure, 48 HPF
  Concentration of TCDD detected per embryo (body burden): 14.7 pg/embryo
[2]; 10 ppb waterborne exposure, 72 HPF
  Concentration of TCDD detected per embryo (body burden): 9.78* pg/embryo
[2]; 50 ppt waterborne exposure, 48 HPF
  Concentration of TCDD detected per embryo (body burden): 5.27 pg/embryo
[2]; 50 ppt waterborne exposure, 72 HPF
  Concentration of TCDD detected per embryo (body burden): 0.407 pg/embryo
[2]; 1 ppb
  half-life: 32.7 h
[2]; 10 ppb
  half-life: 10.7 h
